# Screening data from PubChem.
# H69AR inhibit = growth inhibitors of human H69AR lung tumor cells; H69AR lung tumor viability, ATP luminescence, 72 h; stronger effect = lower value; viability, % at 10 µM; 85,000 tested, 6% active;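 active = viability at or below 40%; inactive = viability above 40%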;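 note: multidrug resistant small cell line overexpressing MRP-1 efflux transporter; 100% = mean luminescence of untreated control wells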
# HUVEC prolif 384 = inhibitors of human endothelial cell proliferation. 86,000 tested, 1.1% active. viability, % at 10 µM (by protocol). HUVEC proliferation, CellTiter-Glo luminescence, 72 h; stronger effect = lower value;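 active = viability at or below 30%; inactive = viability above 30%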;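 note: 100% = median luminescence of DMSO-only cell control wells on each plate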
# HCT116 PTEN-null = growth suppressors of cells with PTEN tumor suppressor deletion. HCT116 PTEN-null viability, CellTiter-Glo, 60 h; stronger effect = lower value. viability, % at 10 µM. 140,000 tested, 1.2% active. AID 827;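 active = viability at or below a set limit, 4 SD under the median of all tested compounds, cut at about 3.7% in these data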;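 note: PTEN knockout HCT116 line with beta catenin targeted HCT116 as companion control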
# Fibroblast inh = blocks proliferation of human lung fibroblasts; LL 47 human lung fibroblast viability, ATP luminescence; stronger effect = lower value; viability, % at 10 µM; 85,000 tested, 1.1% active; AID 719;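 active = viability at or below 50% in the single dose screen; inactive = viability above 50%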;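 note: compound exposure lasted 72 h before the ATP readout; 100% = median luminescence of untreated cell-only wells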
#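 Test system: LL 47 human lung fibroblasts / Incubation: 72 h compound exposure at 37 °C after overnight plating / Technique: luminescent ATP detection, CellTiter-Glo / Compound dosing: 0.1% DMSO in all compound wells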
# HCT116 bCat-KO = beta-catenin-lacking colon tumor cell growth suppression; HCT116 beta-catenin knockout viability, CellTiter-Glo, 60 h; stronger effect = lower value; viability, % at 10 µM; 140,000 tested, 1.5% active; AID 818;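 active = viability at or under a set limit, the compound median less 4 SD, cut at about 6% in these data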;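 note: 0% = Hyamine 1622 control at 20 µM and 100% = untreated cell control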
# An asterisk follows results filed as active; nt = not tested or not shown. The entries come from a sample that favours hits as a whole.
SMILES,H69AR inhibit,HUVEC prolif 384,HCT116 PTEN-null,Fibroblast inh,HCT116 bCat-KO
Cc1ccc(C)c(NC2=C(Cl)C(=O)OC2OC(=O)c2ccco2)c1 (centres undefined),9.4*,79.2,72.4,90.6,76.0
Cc1ccc(S(=O)(=O)NCC(=O)OC(C)C(=O)Nc2ncc(Cl)cc2Cl)cc1 (centres undefined),84.6,102.8,91.2,108.5,94.8
CC(=O)c1c(C)[nH]c(C(=O)CSc2nc3ccccc3c(=O)n2CCCN2CCOCC2)c1C,65.6,86.0,58.4,81.1,59.2
COc1ccc2c(c1)-c1nc(/N=C/c3ccc(O)c(OC)c3)sc1CC2,nt,nt,97.1,nt,93.6
COc1ccc(-n2nnnc2SCC#CCO)cc1,17.9*,54.2,86.2,100.4,88.0
COC1=C(c2ccccc2)C(=O)c2ccccc2C1=O,nt,nt,2.0*,nt,1.9*
CC12CCC(c3c(C(=O)O)nn(-c4ccccc4)c31)C2(C)C (centres undefined),85.2,107.2,102.6,98.4,93.2
COc1ccc2cc(C(c3nnnn3Cc3ccccc3)N3CCCCCC3)c(=O)[nH]c2c1 (centres undefined),67.4,85.5,nt,100.4,nt
O=C(OCn1ncc(Cl)c(Cl)c1=O)c1ccc(F)cc1,nt,nt,0.5*,nt,0.8*
CC1(C)CC(=O)C(C2(O)C(=O)N(Cc3ccccc3)c3ccccc32)CO1 (centres undefined),17.0*,76.3,12.2,97.4,14.3
CCCCCCc1cc2cc(C(=O)Nc3ccc(OC)cc3)c(=O)oc2cc1O,nt,nt,56.8,nt,65.8
C/C(N)=C(/C#N)C(=O)COC(=O)COc1ccc(Cl)cc1C,nt,nt,91.3,nt,81.1
C=CCn1c(SCC(=O)Nc2sccc2C(N)=O)nc2ccc(Cl)cc2c1=O,16.5*,57.2,32.4,84.4,50.6
CCOc1cc(C)c(-c2onc(C(F)(F)F)c2-c2csc(C)n2)c(O)c1,3.9*,38.5,58.0,88.2,79.3
Cc1ccc(-n2nnnc2-c2ccco2)cc1,94.8,95.9,96.9,95.6,97.7
CCc1cc(-c2n[nH]c(=S)n2-c2ccccc2C)cs1,nt,nt,96.5,nt,84.9
CCNc1nc(C)c2cc(Br)c(=O)n(CC)c2n1,58.3,38.3,55.7,37.0*,60.9
O=C(CCc1ccccc1)Nc1nnc(-c2cccs2)o1,102.4,87.1,104.7,97.5,95.3
CCCCCn1c(CN2CCN(c3cccc(Cl)c3)CC2)nc2c1c(=O)[nH]c(=O)n2C,38.6*,64.0,48.3,83.6,60.0
O=C(CCSCc1ccccc1Cl)N1CCN(c2cccc(Cl)c2)CC1,87.9,69.6,59.6,94.5,61.2
CCN1CCN(c2cc3c(nn2)Oc2ccccc2N3C)CC1,nt,nt,95.1,nt,77.8
N#CCc1nc2c3c4c(sc3ncn2n1)CCCC4,93.3,16.3*,95.4,94.8,92.6
CCN1CCN(C(=S)Nc2cccc([N+](=O)[O-])c2)CC1,nt,nt,87.5,nt,90.2
Cc1ccc(C(=O)/C=C\C(=O)c2ccc(C)cc2)cc1,nt,nt,1.8*,nt,1.7*
C=CCOC(=O)c1sc(N2C(=O)c3oc4ccccc4c(=O)c3C2c2ccco2)nc1C (centres undefined),17.3*,34.9,nt,58.0,nt
SMILES,H69AR inhibit,HUVEC prolif 384,HCT116 PTEN-null,Fibroblast inh,HCT116 bCat-KO
COC(=O)c1ccc(NC2(C#N)C(=O)Nc3ccccc32)cc1 (centres undefined),23.1*,86.1,88.2,95.2,86.6
Cc1cc(C)n(CC(=O)NCc2cc(-c3nn(C)c(=O)c4ccccc34)ccc2C)n1,30.2*,93.7,97.1,96.1,88.5
CCCn1c(CCC(=O)Nc2ccccc2Cc2ccccc2)nc2cc(S(=O)(=O)N3CCOCC3)ccc21,39.2*,107.2,69.5,90.2,62.7
COc1c(C(=O)Nc2ccc(Cc3ccncc3)cc2)ccc2ccccc12,nt,nt,37.5,nt,23.6
CCCc1cc2c(=O)c(-c3ccc4c(c3)OCCO4)coc2cc1OC(=O)c1ccco1,39.9*,73.7,71.6,86.4,71.8
CCOC(=O)Cc1csc(NC(=O)c2cccs2)n1,96.0,99.8,87.8,105.3,87.7
CCOC(=O)c1c(C)c(C(=O)N2CCc3ccccc3C2)c(C)n1CC,15.9*,69.8,51.4,91.7,54.5
O=S1(=O)c2ccccc2N=NN1Cc1cc(Cl)cc(Cl)c1,1.2*,78.2,80.0,47.0*,71.3
